Test results as given in ChEMBL document CHEMBL5724801, “EUbOPEN Chemogenomics Library - Multiplex” (2024).
Values joined by “and” are separate entries in the source; they are usually repeats but may differ in a detail not shown here. Equal values may be shown once.

Tested on: Fibroblast
Experiment: Multiplex assay against human fibroblast
Format: toxicity, cell-based
Summary of the method: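 Imaging took place on a CQ1 microscope at 37°C and 5% CO2 once compound had been added to live cells stained at seeding with Hoechst33342, BioTracker Green Microtubule Cytoskeleton Dye, MitoTracker Red and Annexin V Alexa Fluor 680. CellPathfinder machine-learning gating classed cells as Hoechst high-intensity objects or normal cells, classed normal cells as having healthy, pyknosed or fragmented nuclei, and classed pyknosed cells as mitotic or apoptotic. Tubulin, mitochondrial-mass and membrane-permeability phenotypes are per cents of the healthy-nucleus cells.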

[1] = 12 h, 1 µM, compound concentration 1 uM
[2] = 12 h, 10 µM, compound concentration 10 uM
[3] = 24 h, 1 µM, compound concentration 1 uM
[4] = 24 h, 10 µM, compound concentration 10 uM
[5] = 48 h, 1 µM, compound concentration 1 uM
[6] = 48 h, 10 µM, compound concentration 10 uM

CCCCCC(O)/C=C/[C@H]1C(=O)CC(O)C1C/C=C\CCCC(=O)O (stereo not given in full)
Population Apoptotic (%) [1]: 52% and 50%
Population Fragmented Nuclei (%) [1]: 24% and 40%
Population Healthy Nuclei (%) [1]: 65% and 41%
Population Hoechst High Intensity Objects (%) [1]: 1% and 2%
Population Membrane Permeable-Phenotype (%) [1]: 0% and 7%
Population Mitotic Cells (%) [1]: 47% and 50%
Population Normal (%) [1]: 98% and 97%
Population Pyknosed Nuclei (%) [1]: 10% and 18%
Population Tubulin-Different-Phenotype (%) [1]: 19% and 52%
Total Cell Count [1]: 172 and 169
Population Apoptotic (%) [2]: 42% and 34%
Population Fragmented Nuclei (%) [2]: 16% and 20%
Population Healthy Nuclei (%) [2]: 69% and 56%
Population Hoechst High Intensity Objects (%) [2]: 0% and 2%
Population Membrane Permeable-Phenotype (%) [2]: 0% and 3%
Population Mitochondria Different-Phenotype (%) [2]: 1% and 7%
Population Mitotic Cells (%) [2]: 57% and 65%
Population Normal (%) [2]: 99% and 97%
Population Pyknosed Nuclei (%) [2]: 13% and 23%
Population Tubulin-Different-Phenotype (%) [2]: 16% and 41%
Total Cell Count [2]: 139 and 101
Population Apoptotic (%) [3]: 35% and 50%
Population Fragmented Nuclei (%) [3]: 20% and 41%
Population Healthy Nuclei (%) [3]: 70% and 50%
Population Hoechst High Intensity Objects (%) [3]: 0% and 1%
Population Membrane Permeable-Phenotype (%) [3]: 0% and 4%
Population Mitochondria Different-Phenotype (%) [3]: 2% and 10%
Population Mitotic Cells (%) [3]: 64% and 50%
Population Normal (%) [3]: 99% and 98%
Population Pyknosed Nuclei (%) [3]: 8%
Population Tubulin-Different-Phenotype (%) [3]: 21% and 47%
Total Cell Count [3]: 169 and 184
Population Apoptotic (%) [4]: 61% and 33%
Population Fragmented Nuclei (%) [4]: 17% and 18%
Population Healthy Nuclei (%) [4]: 72% and 59%
Population Hoechst High Intensity Objects (%) [4]: 2% and 4%
Population Membrane Permeable-Phenotype (%) [4]: 1% and 3%
Population Mitochondria Different-Phenotype (%) [4]: 3% and 1%
Population Mitotic Cells (%) [4]: 38% and 66%
Population Normal (%) [4]: 97% and 95%
Population Pyknosed Nuclei (%) [4]: 9% and 21%
Population Tubulin-Different-Phenotype (%) [4]: 21% and 29%
Total Cell Count [4]: 138 and 101
Population Apoptotic (%) [5]: 50% and 30%
Population Fragmented Nuclei (%) [5]: 27% and 47%
Population Healthy Nuclei (%) [5]: 66% and 46%
Population Hoechst High Intensity Objects (%) [5]: 3% and 2%
Population Membrane Permeable-Phenotype (%) [5]: 0% and 3%
Population Mitochondria Different-Phenotype (%) [5]: 2% and 7%
Population Mitotic Cells (%) [5]: 50% and 70%
Population Normal (%) [5]: 96% and 97%
Population Pyknosed Nuclei (%) [5]: 5%
Population Tubulin-Different-Phenotype (%) [5]: 19% and 42%
Total Cell Count [5]: 175 and 186
Population Apoptotic (%) [6]: 63% and 33%
Population Fragmented Nuclei (%) [6]: 17% and 30%
Population Healthy Nuclei (%) [6]: 74% and 61%
Population Hoechst High Intensity Objects (%) [6]: 4% and 0%
Population Membrane Permeable-Phenotype (%) [6]: 0% and 6%
Population Mitochondria Different-Phenotype (%) [6]: 0% and 3%
Population Mitotic Cells (%) [6]: 36% and 66%
Population Normal (%) [6]: 95% and 99%
Population Pyknosed Nuclei (%) [6]: 8%
Total Cell Count [6]: 141 and 104

Cc1cc(C)c(NC(=O)C2CC3CCC2C3)c(C)c1 (stereo not given)
Population Apoptotic (%) [1]: 12% and 10%
Population Fragmented Nuclei (%) [1]: 14.14% and 5.66%
Population Healthy Nuclei (%) [1]: 59.69% and 81.76%
Population Hoechst High Intensity Objects (%) [1]: 0%
Population Membrane Permeable-Phenotype (%) [1]: 3.51% and 5.38%
Population Mitochondria Different-Phenotype (%) [1]: 7.02% and 6.92%
Population Mitotic Cells (%) [1]: 88% and 90%
Population Normal (%) [1]: 100%
Population Pyknosed Nuclei (%) [1]: 26.18% and 12.58%
Population Tubulin-Different-Phenotype (%) [1]: 12.28% and 22.31%
Total Cell Count [1]: 191 and 159
Population Apoptotic (%) [2]: 10% and 7.69%
Population Fragmented Nuclei (%) [2]: 12.88% and 9.48%
Population Healthy Nuclei (%) [2]: 62.58% and 78.2%
Population Hoechst High Intensity Objects (%) [2]: 0%
Population Membrane Permeable-Phenotype (%) [2]: 3.92% and 3.64%
Population Mitochondria Different-Phenotype (%) [2]: 10.78% and 7.27%
Population Mitotic Cells (%) [2]: 90% and 92.31%
Population Normal (%) [2]: 100%
Population Pyknosed Nuclei (%) [2]: 24.54% and 12.32%
Population Tubulin-Different-Phenotype (%) [2]: 11.76% and 19.39%
Total Cell Count [2]: 163 and 211
Population Apoptotic (%) [3]: 16.28% and 15.38%
Population Fragmented Nuclei (%) [3]: 13.89% and 7.5%
Population Healthy Nuclei (%) [3]: 66.2% and 84.38%
Population Hoechst High Intensity Objects (%) [3]: 0%
Population Membrane Permeable-Phenotype (%) [3]: 9.09% and 3.7%
Population Mitochondria Different-Phenotype (%) [3]: 5.59% and 6.67%
Population Mitotic Cells (%) [3]: 83.72% and 84.62%
Population Normal (%) [3]: 100%
Population Pyknosed Nuclei (%) [3]: 19.91% and 8.12%
Population Tubulin-Different-Phenotype (%) [3]: 12.59% and 16.3%
Total Cell Count [3]: 216 and 160
Population Apoptotic (%) [4]: 9.38% and 12%
Population Fragmented Nuclei (%) [4]: 8.88% and 6.07%
Population Healthy Nuclei (%) [4]: 72.19% and 82.24%
Population Hoechst High Intensity Objects (%) [4]: 0%
Population Membrane Permeable-Phenotype (%) [4]: 7.38% and 2.84%
Population Mitochondria Different-Phenotype (%) [4]: 7.38% and 8.52%
Population Mitotic Cells (%) [4]: 90.62% and 88%
Population Normal (%) [4]: 100%
Population Pyknosed Nuclei (%) [4]: 18.93% and 11.68%
Population Tubulin-Different-Phenotype (%) [4]: 22.13% and 22.73%
Total Cell Count [4]: 169 and 214
Population Apoptotic (%) [5]: 30.77% and 13.33%
Population Fragmented Nuclei (%) [5]: 8.78% and 7.14%
Population Healthy Nuclei (%) [5]: 84.88% and 83.12%
Population Hoechst High Intensity Objects (%) [5]: 0%
Population Membrane Permeable-Phenotype (%) [5]: 1.15% and 5.47%
Population Mitotic Cells (%) [5]: 69.23% and 86.67%
Population Normal (%) [5]: 100%
Population Pyknosed Nuclei (%) [5]: 6.34% and 9.74%
Population Tubulin-Different-Phenotype (%) [5]: 8.62% and 19.53%
Total Cell Count [5]: 205 and 154
Population Apoptotic (%) [6]: 50% and 17.65%
Population Fragmented Nuclei (%) [6]: 9.04% and 4.07%
Population Healthy Nuclei (%) [6]: 87.77% and 88.24%
Population Hoechst High Intensity Objects (%) [6]: 0%
Population Membrane Permeable-Phenotype (%) [6]: 1.82% and 2.56%
Population Mitochondria Different-Phenotype (%) [6]: 10.91% and 6.15%
Population Mitotic Cells (%) [6]: 50% and 82.35%
Population Normal (%) [6]: 100%
Population Pyknosed Nuclei (%) [6]: 3.19% and 7.69%
Total Cell Count [6]: 188 and 221

C[C@H](C[C@H](N)C(=O)O)C(=O)O [2S,4R-4-METHYLGLUTAMATE]
Population Apoptotic (%) [1]: 17.14% and 40%
Population Fragmented Nuclei (%) [1]: 10.46% and 7.78%
Population Healthy Nuclei (%) [1]: 66.67% and 77.25%
Population Hoechst High Intensity Objects (%) [1]: 0%
Population Membrane Permeable-Phenotype (%) [1]: 1.96% and 3.1%
Population Mitochondria Different-Phenotype (%) [1]: 8.82% and 6.98%
Population Mitotic Cells (%) [1]: 82.86% and 60%
Population Normal (%) [1]: 100%
Population Pyknosed Nuclei (%) [1]: 22.88% and 14.97%
Population Tubulin-Different-Phenotype (%) [1]: 9.8% and 13.95%
Total Cell Count [1]: 153 and 167
Population Apoptotic (%) [2]: 12.5% and 8.57%
Population Fragmented Nuclei (%) [2]: 12.57% and 5.6%
Population Healthy Nuclei (%) [2]: 64.57% and 79.31%
Population Hoechst High Intensity Objects (%) [2]: 0%
Population Mitochondria Different-Phenotype (%) [2]: 11.5% and 11.96%
Population Mitotic Cells (%) [2]: 87.5% and 91.43%
Population Normal (%) [2]: 100%
Population Pyknosed Nuclei (%) [2]: 22.86% and 15.09%
Population Tubulin-Different-Phenotype (%) [2]: 17.7% and 19.02%
Total Cell Count [2]: 175 and 232
Population Fragmented Nuclei (%) [3]: 9.47% and 7.6%
Population Healthy Nuclei (%) [3]: 73.16% and 83.04%
Population Hoechst High Intensity Objects (%) [3]: 0%
Population Membrane Permeable-Phenotype (%) [3]: 3.6% and 1.41%
Population Mitochondria Different-Phenotype (%) [3]: 2.16% and 9.86%
Population Mitotic Cells (%) [3]: 90.91% and 68.75%
Population Normal (%) [3]: 100%
Population Pyknosed Nuclei (%) [3]: 17.37% and 9.36%
Population Tubulin-Different-Phenotype (%) [3]: 12.95% and 10.56%
Total Cell Count [3]: 190 and 171
Population Apoptotic (%) [4]: 19.35% and 15.79%
Population Fragmented Nuclei (%) [4]: 10.38% and 3.95%
Population Healthy Nuclei (%) [4]: 72.68% and 87.72%
Population Hoechst High Intensity Objects (%) [4]: 0%
Population Membrane Permeable-Phenotype (%) [4]: 6.02% and 0%
Population Mitochondria Different-Phenotype (%) [4]: 6.02% and 4.5%
Population Mitotic Cells (%) [4]: 80.65% and 84.21%
Population Normal (%) [4]: 100%
Population Pyknosed Nuclei (%) [4]: 16.94% and 8.33%
Population Tubulin-Different-Phenotype (%) [4]: 18.05% and 14.5%
Total Cell Count [4]: 183 and 228
Population Apoptotic (%) [5]: 16.67% and 37.5%
Population Fragmented Nuclei (%) [5]: 6.91% and 10.23%
Population Healthy Nuclei (%) [5]: 84.79% and 85.23%
Population Hoechst High Intensity Objects (%) [5]: 0%
Population Membrane Permeable-Phenotype (%) [5]: 1.63% and 1.33%
Population Mitotic Cells (%) [5]: 83.33% and 62.5%
Population Normal (%) [5]: 100%
Population Pyknosed Nuclei (%) [5]: 8.29% and 4.55%
Population Tubulin-Different-Phenotype (%) [5]: 10.33% and 18%
Total Cell Count [5]: 217 and 176
Population Apoptotic (%) [6]: 28.57% and 21.43%
Population Fragmented Nuclei (%) [6]: 9.04% and 3.43%
Population Healthy Nuclei (%) [6]: 83.51% and 90.56%
Population Hoechst High Intensity Objects (%) [6]: 0%
Population Membrane Permeable-Phenotype (%) [6]: 0% and 2.37%
Population Mitotic Cells (%) [6]: 71.43% and 78.57%
Population Normal (%) [6]: 100%
Population Pyknosed Nuclei (%) [6]: 7.45% and 6.01%
Population Tubulin-Different-Phenotype (%) [6]: 10.83% and 15.64%
Total Cell Count [6]: 188 and 233
